Test [1] in a line: inhibitors of TNFa-induced NFkB p65 translocation, primary screen, imaging, HUVEC, MLSMR starter and 10KST1 sets (AID 438;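 active means inhibition above 20% together with a positive visual image hit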;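 further: compound added about 3h40 before a 20 min TNFalpha stimulation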;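 on inhibition: signal is the nuclear over cytoplasmic p65 intensity ratio per well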). Conditions: HUVEC TNFa-induced p65 nuclear translocation; cell count: measured here: nuclei count (cytotoxicity indicator), at 2.08 µM; inhibition: at 2 µM, stronger effect = higher value, 0% TNFa-plus-vehicle, 100% no-TNFa wells.
A short description of test [2]: endothelial E-selectin expression blockers – imaging, HUVEC, immunofluorescence, MLSMR starter and 10KST1 sets, primary screen (AID 487).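 On inhibition: signal is fraction of cell area covered by stained E-selectin grains.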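 On nuclei count: 100% = median nuclei count of all wells on the same plate.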 Conditions: HUVEC TNFalpha-induced E-selectin immunofluorescence imaging, at 2 µM; inhibition: stronger effect = higher value; nuclei count: measured here: cell number, toxicity.
Test [3] is described as follows: Primary imaging screen for DUSP6 inhibitors that restore phospho-Erk in transfected HeLa cells, chemical complementation (AID 609;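 active means compounds giving at least 50% inhibition in the cell-based MKP-3 phosphatase rescue imaging test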;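 on inhibition: phospho-Erk level distribution per well compared with pooled transfected vehicle control wells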). Conditions: HeLa MKP-3 transfected, phospho-Erk imaging KS statistic, at 10 µM, cells stimulated with TPA for 15 min.
The target of test [4] is Dual specificity protein phosphatase 6 (Homo sapiens) (UniProt Q16828). The description is as above. The note with it: HeLa MKP-3 transfected, phospho-Erk imaging KS statistic; at 10 µM; stronger effect = higher value; cells stimulated with TPA for 15 min.
Test [5] deals with Voltage-gated potassium channel subunit beta-2 (Rattus norvegicus) (UniProt P62483). The test can be described thus: inhibitors of rat Kvbeta2 reductase activity – biochemical, NADPH fluorescence, primary screen (AID 622;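 active means fluorescence slope higher than the sample average by over 3 SD, cut at about -0.22 in these data, passing the limit was not always enough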;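 further: slope of raw intensity against log time taken from 70 to 1610 s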). The note with it: recombinant KvBeta, 4-cyanobenzaldehyde reduction, at 10 µM, stronger effect = higher value.
The target is the same in test [6]. Description: enhancers of rat Kvbeta2 NADPH turnover – biochemical, NADPH fluorescence, primary screen (AID 623;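 active means NADPH fluorescence slope more negative than the mean of all samples by about 3 SD, 99.7% confidence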;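 further: fluorescence intensity change per second fitted from 20 to 320 s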). Conditions: Recombinant KvBeta, NADPH fluorescence decrease slope, 10 min; at 10 µM; stronger effect = lower value.
Test [7] has as its target Alpha-2C adrenergic receptor (Homo sapiens) (UniProt P18825). Description: compounds altering alpha2C-coupled GIRK flux – cell-based, HEK293 alpha2C/GIRK1/2, thallium flux, primary screen (AID 624;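 active means fluorescence slope after compound addition differing from the mean of all screened samples at 99.7% confidence, in either direction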;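 further: slope of fluorescence ratio to pre-addition baseline per second over 15 to 24 s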). The note with it: thallium flux BTC fluorescence, at 10 µM, actives lie on both sides.
The nature of test [8]: inhibitors of larval lipid processing in zebrafish, primary screen, whole organism, PED6 fluorescence, gall bladder and intestine (AID 686;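 active means a full or partial loss of lipid-probe fluorescence in the fish gall bladder, intestine or both, judged by eye; inactive means no fluorescence loss, or compound toxic to the fish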;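 further: larvae 5 to 7 days old with five fish per well; signal comes from phospholipase A2 cleavage of quenched PED6 carried via bile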). Conditions: Zebrafish larvae PED6 lipid processing, fluorescence scoring; screened at 20 µM (by protocol). An outline of the steps: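 system = live zebrafish larvae aged 5-7 days, whole organism | probe or stimulus = ingested quenched lipid PED6 at 100 nM | doses = 20 µM single dose | timing = overnight exposure | detection = fluorescence microscopy with visual scoring of gall bladder and intestine | read-out = visual per-well fluorescence inhibition score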

Test [9] in a line: loss of swimming-algae plug formation – whole organism, Chlamydomonas reinhardtii, WT vs cilia-less mutant, absorbance, 96-well, primary screen (AID 463189;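 active means inhibition at or above 50% relative to wild type and mutant plate controls; inactive means inhibition below 50%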;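 further: 0% = wild type cc124 cells in DMSO and 100% = ciliumless bld1 mutant cells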). The note with it: Chlamydomonas reinhardtii gravitaxis, OD600 absorbance, 2 days; at 10 µM; stronger effect = higher value.
Where [10] appears, read: measured here: cell density z-score.
Where [11] appears, read: measured here: nuclear c-Myc green intensity z-score.
Where [12] appears, read: measured here: nuclear pErk red intensity z-score, stronger effect = higher value.

The source made the active and inactive calls.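 How the source made its calls, unless noted: active means visually confirmed hit in the image check and inhibition above 20%; inconclusive means visually confirmed hit but inhibition not above 20%; inactive means no visual hit in the image check.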

Chain of Alpha-2C adrenergic receptor (Homo sapiens) (P18825 whole entry, looked up): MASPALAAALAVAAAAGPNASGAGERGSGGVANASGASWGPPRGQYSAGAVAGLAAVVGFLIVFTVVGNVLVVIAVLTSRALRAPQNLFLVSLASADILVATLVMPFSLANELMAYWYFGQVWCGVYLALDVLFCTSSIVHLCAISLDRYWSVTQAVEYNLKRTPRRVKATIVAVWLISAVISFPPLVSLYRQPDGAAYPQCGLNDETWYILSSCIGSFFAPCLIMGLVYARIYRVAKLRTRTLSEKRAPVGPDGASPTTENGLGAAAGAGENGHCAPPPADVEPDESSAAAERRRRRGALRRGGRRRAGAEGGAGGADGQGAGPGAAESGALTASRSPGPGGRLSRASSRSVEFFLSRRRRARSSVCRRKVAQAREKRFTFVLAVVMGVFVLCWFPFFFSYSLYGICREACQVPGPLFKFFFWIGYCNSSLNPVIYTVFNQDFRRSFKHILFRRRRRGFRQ
Chain of Dual specificity protein phosphatase 6 (Homo sapiens) (Q16828 whole entry, looked up): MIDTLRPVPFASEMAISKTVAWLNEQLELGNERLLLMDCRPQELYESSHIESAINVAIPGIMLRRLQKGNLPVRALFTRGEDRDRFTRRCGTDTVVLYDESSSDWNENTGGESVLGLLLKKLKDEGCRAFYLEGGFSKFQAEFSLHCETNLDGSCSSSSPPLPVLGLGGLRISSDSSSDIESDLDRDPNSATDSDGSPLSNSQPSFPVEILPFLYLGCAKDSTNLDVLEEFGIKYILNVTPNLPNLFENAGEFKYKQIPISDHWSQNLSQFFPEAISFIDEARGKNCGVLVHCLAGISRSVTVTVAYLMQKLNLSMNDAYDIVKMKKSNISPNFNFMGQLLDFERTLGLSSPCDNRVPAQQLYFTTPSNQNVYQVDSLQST
Chain of Voltage-gated potassium channel subunit beta-2 (Rattus norvegicus) (P62483 whole entry, looked up): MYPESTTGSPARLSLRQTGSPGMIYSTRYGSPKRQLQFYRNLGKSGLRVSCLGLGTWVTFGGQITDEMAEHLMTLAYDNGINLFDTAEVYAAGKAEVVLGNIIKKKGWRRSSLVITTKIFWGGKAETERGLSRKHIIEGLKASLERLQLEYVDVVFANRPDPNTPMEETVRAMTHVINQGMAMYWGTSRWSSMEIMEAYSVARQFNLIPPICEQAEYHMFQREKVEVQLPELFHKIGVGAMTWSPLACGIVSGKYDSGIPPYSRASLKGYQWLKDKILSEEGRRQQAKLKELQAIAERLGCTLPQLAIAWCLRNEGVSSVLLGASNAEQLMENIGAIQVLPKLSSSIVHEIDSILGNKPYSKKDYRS

Usually inhibition stands for the drop in the measured response relative to a control, in per cent. Take `Cc1ccc(C#N)c(SCc2cc3c(cc2Cl)OCO3)n1`: the cell count in [1] came to 538. Besides, the inhibition in test [1] is -31.1% (inactive); in test [2], -76.1% (inactive); in test [4] it was -2.47% (inactive); in [9], 28.8% (inactive). In addition, the nuclei count in test [2] is 159%. Further, the z-score is -0.24 in [3] (setting [10]), -0.891 in test [3] (setting [11]) and -0.243 in test [3] (setting [12]). For the same compound, the fluorescence slope in [5] is -0.515 (inactive). Moreover, the NADPH fluorescence slope in test [6] was -6.3e-05 (inactive). The slope in test [7] was 0.00686 (inactive). Moreover, in [8], the outcome was inactive.
On to `CCOc1ccc(/C(O)=C2/C(=O)C(=O)N(CCN(CC)CC)C2c2ccco2)cc1` (configuration not stated), for which, in [1], the cell count was 494. The inhibition in [1] is -10.3% (inactive); in test [2], -38.9% (inactive); in test [4], -15% (inactive); in [9] it was -2.21% (inactive). The compound further returned a nuclei count in test [2] of 136%. The results for the z-score in test [3] (setting [10]), in test [3] (setting [11]) and in [3] (setting [12]) were 0.106, 0.969 and -0.475, respectively. Moreover, in [5], the fluorescence slope was -0.521 (inactive). Besides, in test [6], the NADPH fluorescence slope is -4.6e-05 (inactive). Besides, the slope in test [7] is 0.00598 (inactive). In addition, the compound was classed as inactive in [8].
On to `CCOC(=O)COc1ccc(Oc2nc(C)cc(OC)n2)nn1`, for which the cell count in [1] was 443. The inhibition in test [1] was -4.6% (inactive); in [2], -136% (inactive); in test [4], 0.671% (inactive); in test [9], 9.9% (inactive). In [2], this compound registered a nuclei count of 152%. For the same compound, the z-score in test [3] (setting [10]) is 0.693; in test [3] (setting [11]), -0.0792; in test [3] (setting [12]) it was 0.257. For the same compound, the fluorescence slope in test [5] was -0.417 (inactive). In addition, the NADPH fluorescence slope in test [6] was -8.4e-05 (inactive). Further, the slope in test [7] is 0.00639 (inactive). Besides, the call in test [8] was inactive.
In the case of `CCn1c(-c2ccco2)n[nH]c1=S`, the cell count in test [1] was found to be 428. Moreover, the inhibition in [1] was -12.3% (inactive); in test [2], -47.8% (inactive); in [4] it was 22.3% (inactive); in test [9] it was 19.9% (inactive). In addition, the nuclei count in test [2] is 92.3%. Moreover, the z-score in test [3] (setting [10]) is 0.73; in test [3] (setting [11]), 0.522; in test [3] (setting [12]), -1.57. Also, the fluorescence slope in test [5] is -0.542 (inactive). The NADPH fluorescence slope in test [6] was -2.6e-05 (inactive). In test [7], the slope was 0.00489 (inactive). Also, the call in [8] was inactive.
With `Cc1ccc(S(=O)(=O)N2CCN(c3nc(C)c4c(c3C#N)CC(C)(C)OC4)CC2)cc1`, the cell count in [1] stood at 645. Besides, the inhibition in [1] was -13.9% (inactive); in test [2], 9.7% (inactive); in [4], 22.7% (inactive); in [9], 110% (active). This compound showed a nuclei count in test [2] of 182%. For the same compound, the z-score in [3] (setting [10]) was 1; in test [3] (setting [11]), -1.7; in test [3] (setting [12]), 0.0451. In [5], the fluorescence slope was -0.471 (inactive). Moreover, the NADPH fluorescence slope in [6] is -0.000183 (inactive). In addition, in [7], the slope was 0.0077 (inactive). In addition, the compound was called inactive in [8].
As to `COc1ccc(OC)c(C2NC(=O)c3sc(=S)n(-c4ccccc4)c3N2)c1` (configuration not stated), the cell count in test [1] was determined as 612. Moreover, the inhibition in [1] was -8.4% (inactive); in test [2] it was -60.3% (inactive); in test [4], -6.86% (inactive); in test [9], -6.25% (inactive). Further, the nuclei count in [2] came out at 159%. In addition, the figures for the z-score in [3] (setting [10]), in [3] (setting [11]) and in [3] (setting [12]) were -1, 0.762 and 1.43, respectively. Moreover, the fluorescence slope in test [5] was -0.369 (inactive). In addition, the NADPH fluorescence slope in test [6] was -6.5e-05 (inactive). Moreover, the slope in test [7] is 0.00525 (inactive). Further, the compound was classed as inactive in test [8].
Consider `N#CC1=C(N)NC(SCc2ccc(F)cc2)=C(C#N)C12CCCCC2`, for which the cell count in test [1] amounted to 614. The inhibition in test [1] was -15.5% (inactive); in test [2], 24.8% (inactive); in [4] it was 6.04% (inactive); in [9], -1.21% (inactive). The compound also gave a nuclei count in [2] of 164%. Also, the z-score in [3] (setting [10]) was -0.696; in [3] (setting [11]) it was -0.0167; in [3] (setting [12]), -0.195. In addition, the fluorescence slope in [5] was -0.404 (inactive). In addition, the NADPH fluorescence slope in [6] was -4.7e-05 (inactive). The slope in test [7] is 0.0043 (inactive). In addition, in test [8], the outcome was inactive.
Regarding `CC(C)Nc1nc(NC(C)C)nc(N(C)n2cnnc2)n1`, the cell count in test [1] stood at 629. Besides, the inhibition in test [1] is -8.8% (inactive); in test [2] it was 27.2% (inactive); in [4], 20.8% (inactive); in test [9], -5.15% (inactive). In addition, the nuclei count in test [2] turned out to be 188%. The results for the z-score in test [3] (setting [10]), in test [3] (setting [11]) and in test [3] (setting [12]) were 0.189, -1.82 and 0.165, respectively. The fluorescence slope in test [5] is -0.482 (inactive). Besides, the NADPH fluorescence slope in test [6] was -0.000155 (inactive). In addition, the slope in test [7] is 0.0051 (inactive). In [8], the result was inactive.
As to `Cc1ccc(SCc2nnc(N)s2)cc1`, the cell count in test [1] was 580. In addition, the inhibition in [1] is -16.4% (inactive); in test [2] it was 29.9% (inactive); in test [4], -15% (inactive); in test [9], 7.17% (inactive). The compound further gave a nuclei count in test [2] of 161%. The z-score in test [3] (setting [10]) was -0.876; in test [3] (setting [11]), -0.003; in test [3] (setting [12]) it was 0.564. Moreover, the fluorescence slope in test [5] is -0.396 (inactive). Also, the NADPH fluorescence slope in test [6] is -5.4e-05 (inactive). The slope in [7] is 0.00821 (inactive). Further, in [8], the compound was classed as inactive.
Consider `CCOC(=O)C(CC(=O)O)N1CCCCC1` (configuration not stated), for which the cell count in test [1] came out at 485. Further, the inhibition in test [1] is -6.2% (inactive); in [2] it was -40.2% (inactive); in test [4] it was 3.5% (inactive); in test [9] it was -13.4% (inactive). The nuclei count in [2] amounted to 89.2%. Moreover, the z-score is -1.03 in test [3] (setting [10]), 1.55 in [3] (setting [11]) and -0.781 in test [3] (setting [12]). Also, the fluorescence slope in test [5] was -0.367 (inactive). In test [6], the NADPH fluorescence slope is 4.4e-05 (inactive). In addition, the slope in [7] was 0.00418 (inactive). Besides, the outcome in test [8] was inactive.
For the compound `COc1ccc(-c2cc(=O)[nH]c(=O)[nH]2)cc1`, the cell count in test [1] is 636. Further, the inhibition was -16% (inactive) in test [1], -269% (inactive) in test [2], 3.66% (inactive) in test [4] and -6.46% (inactive) in test [9]. This compound also came in with a nuclei count in test [2] of 186%. Also, the values for the z-score in test [3] (setting [10]), in [3] (setting [11]) and in test [3] (setting [12]) were -0.456, 0.584 and 0.91, respectively. Further, the fluorescence slope in test [5] is -0.466 (inactive). Also, the NADPH fluorescence slope in test [6] was -0.000273 (inactive). In test [7], the slope is 0.00552 (inactive). The compound was classed as inactive in test [8].
Take `COc1ccccc1N1C(=O)C2ON(c3ccccc3)C(c3ccc(N(C)C)cc3)C2C1=O` (configuration not stated): the cell count in test [1] was 575. Also, the inhibition was -8.3% (inactive) in test [1], -66.7% (inactive) in test [2], -15% (inactive) in test [4] and 9.55% (inactive) in test [9]. Besides, the nuclei count in test [2] was determined as 170%. Also, the z-score in test [3] (setting [10]) was -2.24; in test [3] (setting [11]), 0.301; in test [3] (setting [12]), 1.93. In addition, the fluorescence slope in test [5] is -0.503 (inactive). Moreover, in test [6], the NADPH fluorescence slope is -3e-05 (inactive). The slope in [7] was 0.00352 (inactive). Also, in test [8], the call was inactive.
Regarding `CCCCOC(=O)Nc1ccc(S(=O)(=O)Nc2nc(C)cc(C)n2)cc1`, the cell count in test [1] is 515. The inhibition in test [1] was -10.1% (inactive); in test [2] it was -17.4% (inactive); in test [4], 2.92% (inactive); in test [9] it was -15.6% (inactive). Besides, in test [2], the nuclei count worked out at 128%. The z-score was 0.944 in test [3] (setting [10]), 1.82 in test [3] (setting [11]) and -0.786 in test [3] (setting [12]). Moreover, the fluorescence slope in [5] was -0.439 (inactive). Further, the NADPH fluorescence slope in [6] is -1.7e-05 (inactive). In addition, the slope in test [7] was 0.00517 (inactive). In test [8], the outcome was inactive.
Turning to `O=C(c1cccs1)N1CCC(N2CCN(c3ccccc3)CC2)CC1`, the cell count in test [1] is 390. In addition, the inhibition was -7.3% (inactive) in [1], -50.1% (inactive) in [2], 11.3% (inactive) in test [4] and 43.7% (inactive) in [9]. Moreover, the nuclei count in [2] worked out at 119%. Also, the z-score was 0.783 in [3] (setting [10]), 0.365 in test [3] (setting [11]) and -0.94 in [3] (setting [12]). In test [5], the fluorescence slope is -0.378 (inactive). For the same compound, the NADPH fluorescence slope in test [6] is -1.9e-05 (inactive). In addition, the slope in test [7] was 0.00799 (inactive). The compound was called inactive in test [8].

For the origin of these results see PubChem BioAssay.
